Assay results as given in PMC3076580 (Investigational New Drugs, 2010).
One block for each molecule: values may come before it.

How the values were obtained:
[1] = tested on: H-146 small cell lung cancer xenograft; experiment: Xenograft testing, ip; type: in vivo, nude mice; details: H-146, ip at MTD
In short: (§1)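 Female BALB/c nude mice anaesthetised with propanidid 5 mg/10 g ip. Tumour fragments (~2 mm cubes) implanted sc in each flank. Treatment started at minimum diameter 4 mm (32 mm3): liposomal test compound or gemcitabine ip q3dx5 at MTD. RTV = Vx/V0 ×100, group median. T/C = treated/control RTV ×100; SGD counts doubling times gained. Deaths within 2 weeks after the last dose counted as toxic. Mann–Whitney U, p<0.05.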

[2] = tested on: LOX cells; experiment: Growth inhibition with or without nucleoside transport inhibitors; type: cell-based; details: Homo sapiens
In short: (§2)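 Cells grown in suspension in RPMI-1640-based medium and plated at 2.5.105 cells/ml. NBMPR (100 μM) or dipyridamole (4 μg/ml) was present or absent, with serial dilutions of test compound or gemcitabine. Cells counted after 72 h. Growth set relative to plated cells (0%) and untreated 72 h cells (100%). IC50 read from a straight-line interpolated curve.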

[3] = tested on: THX malignant melanoma xenograft; experiment: Xenograft testing, ip; type: in vivo, nude mice; details: ip every third day for five doses at MTD
In short: as §1

[4] = tested on: MiaPaCa-2 pancreatic cancer xenograft; experiment: Xenograft testing, ip; type: in vivo, nude mice; details: MiaPaCa-2, ip every third day for five doses at MTD
In short: as §1

[5] = tested on: MOLT4/C8 cells; experiment: Growth inhibition with or without nucleoside transport inhibitors; type: cell-based; details: Homo sapiens
In short: as §2

[6] = tested on: PANC-1 pancreatic cancer xenograft; experiment: Xenograft testing, ip; type: in vivo, nude mice; details: PANC-1, ip every third day for five doses at MTD
In short: as §1

[7] = tested on: human colon cancer xenograft Co6044; experiment: Xenograft testing, oral; type: in vivo, nude mice
[8] = tested on: AG6000 cells (gemcitabine resistant A2780 variant, dCK deficient); experiment: Growth inhibition, SRB assay, 72 h exposure; type: cell-based; details: Homo sapiens, AG6000, 72 h
In short: (§3)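 Monolayer cells seeded on day 1 at 6,000 (A2780), 18,000 (AG6000) or 8,000 (C26-G) cells/well. Drug dilutions added on day 2, final 2.10−10 to […], from a 20 mM DMSO stock (DMSO ≤1%). After 72 h, fixed with ice-cold TCA for 60 min and stained with sulforhodamine B. Relative growth taken from OD versus control wells. IC50 interpolated from straight-line curves.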

[9] = tested on: L1210/L5 cells; experiment: Growth inhibition, cell counting, 72 h exposure; type: cell-based, murine; details: Mus musculus, L1210, 72 h
In short: (§4)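 Suspension cells in RPMI-1640 with 10% FCS. L5/L4A6 medium had 60 μM 2-mercaptoethanol and 250 ng/ml gentamicin; BCLO had 3.2 mM glutamine and gentamicin; Bara-C had 5% FCS plus 5% rat serum. Seeding: 50,000 (L5), 100,000 (L4A6), 150,000 (BCLO) or 175,000 (Bara-C) cells/well. Drug (final 2.10−10 to 10−3 M) added at plating; counted at 72 h. IC50 interpolated against 0%/100% controls.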

[10] = tested on: L4A6 cells (cytarabine resistant L1210 variant); experiment: Growth inhibition, cell counting, 72 h exposure; type: cell-based, murine; details: Mus musculus, L1210, 72 h
In short: as §4

[11] = tested on: MOLT4 cells; experiment: Growth inhibition with or without nucleoside transport inhibitors; type: cell-based, human; details: for IC50: Homo sapiens
In short: as §2

[12] = tested on: A2780 cells; experiment: Growth inhibition, SRB assay, 72 h exposure; type: cell-based; details: Homo sapiens, A2780, 72 h
In short: as §3

[13] = target: purified deoxycytidine deaminase (dCDA) (Homo sapiens, UniProt P32320); experiment: Deoxycytidine deaminase activity; type: biochemical; details: 37°C; for deamination as substrate of dCDA: 500 μM substrate, no inhibitor
In short: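 Purified dCDA (source not stated) run at 37°C with 500 μM dCyd or gemcitabine as substrate and 500 μM competing compound. Every run included a blank (no substrate or inhibitor) and a substrate-only control. Stopped after 15 or 25 min with 40% w/v TCA, then neutralised with trioctylamine/trichlorotrifluoroethane […]. Substrates and the deoxyuridine or difluorodeoxyuridine products measured by reversed-phase HPLC. Unpaired t-test.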

[14] = tested on: C26-A cells; experiment: Growth inhibition, SRB assay, 72 h exposure; type: cell-based, murine; details: Mus musculus
[15] = tested on: MA-11 breast cancer xenograft; experiment: Xenograft testing, ip; type: in vivo, nude mice; details: MA-11, ip at MTD
In short: as §1

[16] = tested on: C26-G cells (gemcitabine resistant); experiment: Growth inhibition, SRB assay, 72 h exposure; type: cell-based, murine; details: Mus musculus
In short: as §3

[17] = tested on: TAX II-1 malignant fibrous histiocytoma xenograft; experiment: Xenograft testing, ip; type: in vivo, nude mice; details: TAX II-1, ip at MTD
In short: as §1

[18] = tested on: THX cells; experiment: Growth inhibition with or without nucleoside transport inhibitors; type: cell-based, human; details: for IC50: Homo sapiens
In short: as §2

[19] = Co6044, oral, days 1, 4 and 7, 20 mg/kg
[20] = Co6044, oral, days 1, 4 and 7, 40 mg/kg

purified deoxycytidine deaminase (dCDA), sequence (P32320 whole entry): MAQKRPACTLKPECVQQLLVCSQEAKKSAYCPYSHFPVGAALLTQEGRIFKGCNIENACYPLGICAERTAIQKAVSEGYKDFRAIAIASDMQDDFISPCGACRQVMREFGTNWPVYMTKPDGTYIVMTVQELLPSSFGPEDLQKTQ

SMILES: Nc1ccn([C@@H]2O[C@H](CO)[C@@H](O)C2(F)F)c(=O)n1 [gemcitabine, 2′,2′-difluorodeoxycytidine]
- antitumor activity (in words) [1]: not active
- IC50 ([2]; +Dipyridamole 4 μg/ml): 610 ± 220 nM
- IC50 ([2]; +NBMPR 100 μM): 1150 ± 60 nM
- IC50 ([2]; no transport inhibitor): 4.7 ± 1 nM
- SGD [3]: > 6.25
- Deaths [4]: 7/7
- IC50 ([5]; Molt4/C8, MOLT4/C8, +Dipyridamole 4 μg/ml): 7.62 ± 0.59 µM
- IC50 ([5]; Molt4/C8, MOLT4/C8, +NBMPR 100 μM): 8.31 ± 1.2 µM
- IC50 ([5]; Molt4/C8, MOLT4/C8, no transport inhibitor): 0.46 ± 0.12 µM
- Deaths [6]: 4/9
- Deaths [7, 19]: 0/7
- Weight loss (%) [7, 19]: 0%
- Deaths [7, 20]: 5/7
- Maximal T/C (%) [7, 20]: 8%
- Weight loss (%) [7, 20]: 1%
- toxicity (in words) ([7]; Co6044 bearing mice, oral, at similar doses as the ip administration): very toxic
- IC50 [8]: 185 ± 108 µM
- IC50 [9]: 1.9 ± 0.6 nM
- IC50 [10]: 8.8 ± 3.6 µM
- IC50 ([11]; MOLT-4, MOLT4, +Dipyridamole 4 μg/ml): 610 ± 260 nM
- IC50 ([11]; MOLT-4, MOLT4, +NBMPR 100 μM): 820 ± 250 nM
- IC50 ([11]; MOLT-4, MOLT4, no transport inhibitor): 3 ± 3.3 nM
- decrease in sensitivity by dipyridamole ([11]; MOLT4, 4 μg/ml dipyridamole): 203 fold
- decrease in sensitivity by NBMPR ([11]; MOLT4, 100 μM NBMPR): 273 fold
- IC50 [12]: 1.5 ± 0.6 nM
- dFdU formed when dCyd and gemcitabine were added simultaneously ([13]; 500 μM each): 1,127 pmol/hr/μl enzyme
- deamination as substrate of dCDA [13]: 624 pmol/hr/μl enzyme
- IC50 [14]: 16 ± 4 nM
- antitumor activity (in words) [15]: some activity
- IC50 [16]: 20 ± 10 nM
- antitumor activity (in words) [17]: inactive
- decrease in sensitivity by dipyridamole ([18]; 4 μg/ml dipyridamole): 115 fold
- decrease in sensitivity by NBMPR ([18]; 100 μM NBMPR): 55 fold
- IC50 ([18]; +Dipyridamole 4 μg/ml): 310 ± 130 nM
- IC50 ([18]; +NBMPR 100 μM): 150 ± 50 nM
- IC50 ([18]; no transport inhibitor): 2.7 ± 0.7 nM

- deamination as substrate of dCDA [13]: 312 pmol/hr/μl enzyme
SMILES: Nc1ccn([C@H]2C[C@H](O)[C@@H](CO)O2)c(=O)n1 [dCyd, deoxycytidine]
